Data set [1] concerns the target T1, Protein deacetylase HDAC6 (Homo sapiens, UniProt Q9UBN7).
T1 sequence (Q9UBN7 whole entry): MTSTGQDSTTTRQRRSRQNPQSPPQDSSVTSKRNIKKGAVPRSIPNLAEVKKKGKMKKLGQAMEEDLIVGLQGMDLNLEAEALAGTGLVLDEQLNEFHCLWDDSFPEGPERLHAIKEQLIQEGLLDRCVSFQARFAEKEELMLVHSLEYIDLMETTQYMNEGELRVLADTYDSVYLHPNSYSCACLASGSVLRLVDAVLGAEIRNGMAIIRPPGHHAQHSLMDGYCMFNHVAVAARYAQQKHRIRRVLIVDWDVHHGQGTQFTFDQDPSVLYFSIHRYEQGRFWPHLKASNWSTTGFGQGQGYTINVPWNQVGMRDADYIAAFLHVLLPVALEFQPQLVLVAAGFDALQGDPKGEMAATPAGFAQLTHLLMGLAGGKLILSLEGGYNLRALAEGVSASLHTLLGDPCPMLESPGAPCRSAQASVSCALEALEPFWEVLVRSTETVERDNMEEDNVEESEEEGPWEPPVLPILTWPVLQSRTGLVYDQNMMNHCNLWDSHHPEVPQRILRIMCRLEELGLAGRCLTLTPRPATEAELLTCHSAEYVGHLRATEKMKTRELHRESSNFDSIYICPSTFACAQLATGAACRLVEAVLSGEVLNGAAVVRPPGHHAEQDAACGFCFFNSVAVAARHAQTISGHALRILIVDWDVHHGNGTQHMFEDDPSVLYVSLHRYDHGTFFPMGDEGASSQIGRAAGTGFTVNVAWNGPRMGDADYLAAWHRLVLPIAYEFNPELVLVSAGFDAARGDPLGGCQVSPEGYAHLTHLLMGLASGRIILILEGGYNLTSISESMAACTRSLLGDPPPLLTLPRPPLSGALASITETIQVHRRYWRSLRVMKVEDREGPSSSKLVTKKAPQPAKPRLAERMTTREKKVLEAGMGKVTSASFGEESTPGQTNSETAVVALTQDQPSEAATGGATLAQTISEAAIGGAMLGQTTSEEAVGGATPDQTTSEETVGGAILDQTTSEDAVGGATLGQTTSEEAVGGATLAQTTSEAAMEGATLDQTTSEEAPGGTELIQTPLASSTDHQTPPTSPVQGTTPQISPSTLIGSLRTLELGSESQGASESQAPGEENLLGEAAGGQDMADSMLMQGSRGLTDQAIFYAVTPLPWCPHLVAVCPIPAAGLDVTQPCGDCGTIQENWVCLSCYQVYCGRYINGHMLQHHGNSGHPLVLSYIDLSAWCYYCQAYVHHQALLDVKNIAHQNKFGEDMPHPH
Description: Inhibition of recombinant HDAC6 (unknown origin) by homogeneous fluorescence release assay.

The target of data set [2] is T2, Polyamine deacetylase HDAC10 (Homo sapiens, UniProt Q969S8).
T2 sequence (Q969S8 whole entry): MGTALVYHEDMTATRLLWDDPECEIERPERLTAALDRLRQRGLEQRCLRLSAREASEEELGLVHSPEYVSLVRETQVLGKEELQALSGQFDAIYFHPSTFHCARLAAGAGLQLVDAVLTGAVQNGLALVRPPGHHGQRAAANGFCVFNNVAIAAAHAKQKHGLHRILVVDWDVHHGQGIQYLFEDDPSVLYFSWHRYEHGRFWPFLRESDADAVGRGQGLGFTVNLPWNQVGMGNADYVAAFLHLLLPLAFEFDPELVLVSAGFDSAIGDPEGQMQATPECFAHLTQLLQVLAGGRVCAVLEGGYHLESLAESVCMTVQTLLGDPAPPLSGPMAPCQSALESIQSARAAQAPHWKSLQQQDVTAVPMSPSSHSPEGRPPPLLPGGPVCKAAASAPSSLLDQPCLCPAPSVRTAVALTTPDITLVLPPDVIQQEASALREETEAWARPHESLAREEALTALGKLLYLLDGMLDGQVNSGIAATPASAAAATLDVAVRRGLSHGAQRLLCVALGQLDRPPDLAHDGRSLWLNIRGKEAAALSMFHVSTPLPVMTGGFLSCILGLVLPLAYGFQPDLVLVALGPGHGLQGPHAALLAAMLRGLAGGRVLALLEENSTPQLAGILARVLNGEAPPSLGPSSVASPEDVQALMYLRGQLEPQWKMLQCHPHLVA
The data set can be described thus: Inhibition of recombinant HDAC10 (unknown origin) by homogeneous fluorescence release assay.

Data set [3] can be described thus: Cytotoxicity against human MG63 cells assessed as growth inhibition at 0.5 uM treated for 14 days measured on day 14 post last treatment by Alamar Blue assay. It is filed as cell-based. Conditions: mg-63, 336 h. Summed up: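 MG-63 sarcosphere-derived cells, 10000 seeded, grown in complete α-MEM to 70% confluence. Then kept in mineralization medium (10 mM β-glycerophosphate, 10−8 M dexamethasone, ascorbic acid 2-phosphate) with continuous compound exposure (0.025–0.5 μM) for 14 days. Viability then read by Alamar Blue.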
(In general: Alamar Blue is a resazurin reagent that responds to reducing activity.)

Data set [4] has as its target Histone deacetylase (Homo sapiens) (UniProt Q13547+O15379+Q9UBN7+Q92769+Q9UQL6+Q8WUI4+Q9BY41+Q96DB2+P56524+Q9UKV0+Q969S8). The note with it: MG-63, 0.5 to 2 uM.
For a further data set, the system named is MG-63. Description: Induction of human MG63 cell differentiation assessed as increase in bone nodule formation after 14 days by Alizarin Red S staining-based spectrophotometric analysis. It is filed as functional. The method, boiled down:
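Cells from dissociated MG-63 sarcospheres were grown in α-MEM with 10% FBS until 70% confluent. They were then switched to mineralization medium (10 mM β-glycerophosphate, 10−8 M dexamethasone, […] ascorbic acid 2-phosphate) and exposed continuously to 0.025–0.5 μM compound for 14 days. After fixation, Alizarin Red S staining (pH 4.2) was eluted with 10% cetylpyridinium chloride and read at 570 nm. Values are OD relative to medium-alone control, in triplicate.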

One may read the IC50 as the concentration that inhibits the measured activity by half.

Active and inactive are the calls of the source. No cut-off for these calls is given here.

For the compound `O=C(/C=C/c1ccc(NC(=O)C(Cc2ccccc2)c2ccccc2)cn1)NO` (stereo not given), the results for the IC50 in data set [1] and in data set [2] were 10 nM and 1800 nM, respectively. In data set [3], the Activity entry was “Toxic”.
For the compound `O=C(CCCCSc1nc(-c2ccc(-c3ccccc3)cc2)cc(=O)[nH]1)NO`, in data set [4], the inhibition entry was “Active”. The Activity entry with MG-63 is “Dose-dependent effect”.

Values taken from ChEMBL document CHEMBL3425488, “Novel histone deacetylase inhibitors induce growth arrest, apoptosis, and differentiation in sarcoma cancer stem cells” (J Med Chem, 2015).
